Numbering of substitutions follows the chain as printed.
Key:
Assay type in all cases: cell-based
[1] = target: T1, rat P2X2 receptor (rP2X2R) WT (Rattus norvegicus, UniProt P49653)
T1 sequence (P49653 1-472): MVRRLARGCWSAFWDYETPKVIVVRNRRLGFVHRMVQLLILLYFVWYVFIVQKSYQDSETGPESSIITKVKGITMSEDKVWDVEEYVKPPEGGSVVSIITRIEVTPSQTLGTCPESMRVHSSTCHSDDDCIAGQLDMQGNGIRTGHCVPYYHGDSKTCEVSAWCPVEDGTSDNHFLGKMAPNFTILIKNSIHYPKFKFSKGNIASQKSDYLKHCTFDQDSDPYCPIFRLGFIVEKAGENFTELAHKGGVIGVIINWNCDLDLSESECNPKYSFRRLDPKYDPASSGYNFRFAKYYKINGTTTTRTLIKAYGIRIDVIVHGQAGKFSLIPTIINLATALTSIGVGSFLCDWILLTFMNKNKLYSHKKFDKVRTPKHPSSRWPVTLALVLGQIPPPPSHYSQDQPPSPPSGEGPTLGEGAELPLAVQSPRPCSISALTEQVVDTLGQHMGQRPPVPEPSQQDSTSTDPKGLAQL
Outline: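 Collagenase-digested Xenopus oocytes were injected with WT rP2X2 mRNA (30 ng) and kept in L-15 at 18°C. Two-electrode voltage clamp was done 1–2 days later at −40 mV in ND96 (pH 7.4). Agonists were freshly dissolved in ND96 at pH 7.4. Responses were normalised to 1 mM ATP current in the same cell, and Hill fits gave EC50 and nH. Relative efficacy is the agonist maximal current versus 1 mM ATP. Results are mean ± SEM, compared by one-way ANOVA with Dunnett's test.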

rP2X2 Lys71Arg = target: T2, rP2X2 Lys71Arg (Rattus norvegicus, UniProt P49653, K71R); experiment: Two-electrode voltage clamp, oocytes expressing rP2X2 Lys71Arg
T2 sequence (P49653 1-472 K71R): T1 sequence (P49653 1-472) with K71R
Outline: (§1)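 Mutations were made by site-directed mutagenesis. Xenopus oocytes were injected with rP2X2 mRNA and incubated in L-15 at 18°C. Two-electrode voltage clamp was done 1–2 days later at −40 mV under ND96 perfusion (pH 7.4). ATP concentration-response currents were normalised and fitted to a one-component Hill equation for EC50 and Hill coefficient. Results are mean ± SEM, tested by one-way ANOVA with Dunnett's test against WT.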

rP2X2 Lys188Arg = target: T3, rP2X2 Lys188Arg (Rattus norvegicus, UniProt P49653, K188R); experiment: Two-electrode voltage clamp, oocytes expressing rP2X2 Lys188Arg
T3 sequence (P49653 1-472 K188R): T1 sequence (P49653 1-472) with K188R
Outline: as §1

rP2X2 Lys308Arg = target: T4, rP2X2 Lys308Arg (Rattus norvegicus, UniProt P49653, K308R); experiment: Two-electrode voltage clamp, oocytes expressing rP2X2 Lys308Arg
T4 sequence (P49653 1-472 K308R): T1 sequence (P49653 1-472) with K308R
Outline: as §1

rP2X2 Arg290Gln = target: T5, rP2X2 Arg290Gln (Rattus norvegicus, UniProt P49653, R290Q); experiment: Two-electrode voltage clamp, oocytes expressing rP2X2 Arg290Gln
T5 sequence (P49653 1-472 R290Q): T1 sequence (P49653 1-472) with R290Q
Outline: as §1

Nc1ncnc2c1ncn2[C@@H]1O[C@H](COP(=O)(O)OP(=O)(O)OP(=O)(O)O)[C@@H](O)[C@H]1O [ATP, Adenosine 5′-triphosphate]
EC50 [1]: 32 ± 4 µM
EC50 (rP2X2 Lys71Arg): 370 ± 40 µM
EC50 (rP2X2 Lys188Arg): 57 ± 8 µM
EC50 (rP2X2 Lys308Arg): 6000 µM
EC50 (rP2X2 Arg290Gln): 4900 µM
